Key:
[1] = Equieffective molar ratio of compound to inhibit hyperpolarization in cultured rat sympathetic neurons; assay type: functional, Sympathetic neuron
Outline: (§1)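 Rat sympathetic neurons dissociated, plated on laminin-coated dishes and cultured 3–10 days, then perfused with physiological salt solution (mM: NaCl 118, KCl 4.8, CaCl2 2.5). AHP inhibition taken as the peak difference between control and blocker records, as % of control AHP. Dequalinium reference run in each series. EMR is test-compound IC50 divided by dequalinium IC50 from the same experiment; IC50 by Hill fit, ≥3 cells.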

[2] = target: T1, Small conductance calcium-activated potassium channel (Rattus norvegicus, UniProt P70604+P70606+P70605); assay: SKCa-blocking activity by its ability to inhibit after hyperpolarization (AHP) in cultured rat sympathetic neurons; assay type: functional, cell-based; settings: sympathetic neuron
Outline: (§2)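 AHP block was the peak of the digitally subtracted control-minus-drug record, as % of control AHP at the same time point. IC50 came from a Hill equation fit over at least three cells. Test concentrations above 10–30 µM were generally avoided.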

[3] = Equieffective molar ratio of compound to inhibit hyperpolarization in cultured rat sympathetic neurons; No activity up to this concentration; assay type: functional, Sympathetic neuron; outline: as §1
[4] = target: T1, Small conductance calcium-activated potassium channel; assay: SKCa-blocking activity as inhibitino of after hyperpolarization (AHP) in cultured rat sympathetic neurons; No activity at maximal dose used; assay type: functional, cell-based; settings: sympathetic neuron
Outline: as §2, with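 “Cultured rat sympathetic neurons (laminin-coated dishes, 3–10 days) were perfused with physiological salt solution (mM: NaCl 118, KCl 4.8, CaCl2 2.5). AHP block” for “AHP block”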

[5] = Equieffective molar ratio of compound to inhibit hyperpolarization in cultured rat sympathetic neurons; Insufficient activity up to this concentration to determine; assay type: functional, Sympathetic neuron; outline: as §1
[6] = target: T1, Small conductance calcium-activated potassium channel; assay: SKCa-blocking activity as inhibition of after hyperpolarization (AHP) in cultured rat sympathetic neurons; Insufficient activity at maximal dose used; assay type: functional, cell-based; settings: sympathetic neuron
Outline: as §2, with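 “Cultured rat sympathetic neurons (laminin-coated dishes, 3–10 days) were perfused with physiological salt solution (mM: NaCl 118, KCl 4.8, CaCl2 2.5). AHP block” for “AHP block”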

SMILES | IC50 [2] | Ratio [1] | also measured
c1ccc2c(NCCCCCCCCCCNc3ccnc4ccccc34)ccnc2c1 | – | 3.5 | –
C[n+]1ccc(NCCCCCCCCNc2cc[n+](C)c3ccccc23)c2ccccc21 | 2.7 µM | 3.1 | –
C[n+]1ccc(CCCCCCCCCCc2cc[n+](C)c3ccccc23)c2ccccc21 | 40 µM | 26 | –
c1ccc2c(CCCCCCCCCCCCc3ccnc4ccccc34)ccnc2c1 | – | – | Ratio [3]: >10; IC50 [4]: > 10 µM
C[n+]1ccc(NCCCCCCCCCCNc2cc[n+](C)c3ccccc23)c2ccccc21 | 2.1 µM | 1.9 | –
C[n+]1ccc(OCCCCCCCCCCOc2cc[n+](C)c3ccccc23)c2ccccc21 | 6.8 µM | 7.2 | –
c1ccc2c(SCCCCCCCCCCSc3ccnc4ccccc34)ccnc2c1 | – | – | Ratio [5]: >10; IC50 [6]: > 10 µM
Cc1cc(NCCCCCCCCCCCCNc2cc(C)nc3ccccc23)c2ccccc2n1 | 3.8 µM | 7.1 | –
C[n+]1ccc(SCCCCCCCCCCSc2cc[n+](C)c3ccccc23)c2ccccc21 | 3.7 µM | 6.2 | –
COc1cc(C[n+]2c(C)cc(NCCCCCCCCCCNc3cc(C)nc4ccccc34)c3ccccc32)cc(OC)c1 | 0.75 µM | 1.2 | –
Cc1cc(NCCCCCCCCCCCCNc2cc(C)[n+](Cc3ccccc3)c3ccccc23)c2ccccc2n1 | 4.4 µM | 8 | –
Cc1cc(NCCCCCCCCCCNc2cc(C)[n+](Cc3ccccc3)c3ccccc23)c2ccccc2n1 | 1.3 µM | 2.4 | –
c1ccc(C[n+]2ccc(NCCCCCCCCCCNc3cc[n+](Cc4ccccc4)c4ccccc34)c3ccccc32)cc1 | 0.7 µM | 1 | –
Cc1cc(N)c2ccccc2[n+]1CCCCCCCCCC[n+]1c(C)cc(N)c2ccccc21.[Cl-].[Cl-] [DEQUALINIUM CHLORIDE] | 1 µM | – | –
Cc1cc(NCCCCCCCCCCNc2cc(C)nc3ccccc23)c2ccccc2n1 [QUINDECAMINE] | 2.5 µM | 3.6 | –

The next lines start with results.

IC50 [2] | SMILES | Ratio [1] | also measured
2.4 µM | Cc1cc(NCCCCCCCCCCCCNc2cc(C)[n+](Cc3ccccc3)c3ccccc23)c2ccccc2[n+]1Cc1ccccc1 | 4 | –
18 µM | c1ccc2c(OCCCCCCCCCCOc3ccnc4ccccc34)ccnc2c1 | 16 | –
3.9 µM | C[n+]1ccc(CCCCCCCCCCCCc2cc[n+](C)c3ccccc23)c2ccccc21 | 5.9 | –
4.3 µM | Cc1cc(NCCCCCCCCCCNc2cc(C)[n+](CCC(c3ccccc3)c3ccccc3)c3ccccc23)c2ccccc2[n+]1CCC(c1ccccc1)c1ccccc1 | 6.2 | –
0.4 µM | Cc1cc(NCCCCCCCCCCNc2cc(C)[n+](Cc3ccccc3)c3ccccc23)c2ccccc2[n+]1Cc1ccccc1 | 0.6 | –
1.3 µM | C[n+]1ccc(NCCCCCCCCCCNc2cc[n+](C)c3cc(Cl)ccc23)c2ccc(Cl)cc21 | 1.5 | –
1.7 µM | COc1cc(C[n+]2c(C)cc(NCCCCCCCCCCNc3cc(C)[n+](Cc4cc(OC)cc(OC)c4)c4ccccc34)c3ccccc32)cc(OC)c1 | 2.1 | –

From ChEMBL document CHEMBL1129653, “Synthesis and quantitative structure-activity relationship of a novel series of small conductance Ca(2+)-activated K+ channel blockers related to dequalinium” (J Med Chem, 1996)
